What was measured:
[1] = target: T1, 5-hydroxytryptamine receptor 6 (Homo sapiens, UniProt P50406); assay: Displacement of [3H]LSD from cloned human 5HT6 expressed in HeLa cells; assay type: cell-based
In short: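 Radioligand binding used [3H]-LSD on human-cloned 5-HT6 receptors stably transfected in HeLa cells. Ki values were determined in triplicate.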

[2] = target: T1, 5-hydroxytryptamine receptor 6; assay: Antagonist activity at human 5HT6 expressed in HeLa cells assessed as intracellular cAMP level by radioimmunoassay; assay type: functional, cell-based
In short: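 Stably transfected h5-HT6 HeLa cells were washed in Krebs buffer and preincubated 5 min at 37 °C in Krebs with 500 μM IBMX. Test compound was then added at 0.1–10000 nM for 10 min at 37 °C. The reaction was stopped with 0.5 M perchloric acid, and intracellular cAMP was measured by scintillation proximity RIA. IC50 and Imax were determined in triplicate.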

[3] = target: T1, 5-hydroxytryptamine receptor 6; assay: Agonist activity at human 5HT6 expressed in HeLa cells assessed as intracellular cAMP level by radioimmunoassay; assay type: functional, cell-based

T1 sequence (P50406 whole entry): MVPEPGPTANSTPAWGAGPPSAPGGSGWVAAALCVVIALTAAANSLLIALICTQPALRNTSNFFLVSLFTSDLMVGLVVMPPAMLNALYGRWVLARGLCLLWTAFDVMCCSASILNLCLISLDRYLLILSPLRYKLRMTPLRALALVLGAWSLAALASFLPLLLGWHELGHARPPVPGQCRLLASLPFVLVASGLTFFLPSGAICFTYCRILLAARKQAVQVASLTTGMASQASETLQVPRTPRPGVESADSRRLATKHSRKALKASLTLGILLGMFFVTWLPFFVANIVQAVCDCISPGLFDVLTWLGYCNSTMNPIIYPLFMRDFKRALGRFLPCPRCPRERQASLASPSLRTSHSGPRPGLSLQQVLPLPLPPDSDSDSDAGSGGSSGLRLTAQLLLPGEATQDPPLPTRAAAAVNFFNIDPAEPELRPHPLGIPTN

| Structure (SMILES) | Ki [1] | IC50 [2] | Imax [2] | EC50 [3] | %max [2] |
| --- | --- | --- | --- | --- | --- |
| CN1CCC(n2cc(S(=O)(=O)c3ccccc3)c3cccnc32)C1 (configuration not stated) | 2.5 nM |  |  | 2030 nM |  |
| CC(C)N1CCCC(n2cc(S(=O)(=O)c3cccc(Br)c3)c3cccnc32)C1 (configuration not stated) | 9.4 nM | 492 nM | 77% |  |  |
| CC(C)N1CCCC(n2cc(S(=O)(=O)c3c(Cl)nc4sccn34)c3cccnc32)C1 (configuration not stated) | 1.7 nM | 8 nM |  |  |  |
| CN1CCC(n2cc(S(=O)(=O)c3ccccc3F)c3cccnc32)C1 (configuration not stated) | 5.6 nM | 186 nM |  |  | 69% |
| CN1CCCC(n2cc(S(=O)(=O)c3ccc(Cl)s3)c3cccnc32)C1 (configuration not stated) | 1.9 nM |  |  | 71 nM |  |
| CN1CCCC(n2cc(S(=O)(=O)c3cccc(C(F)(F)F)c3)c3cccnc32)C1 (configuration not stated) | 2.1 nM |  |  | 49 nM |  |
| CN1CCCC(n2cc(S(=O)(=O)c3cc(Cl)cc(Cl)c3)c3cccnc32)C1 (configuration not stated) | 3.9 nM |  |  | 38.7 nM |  |
| CN1CCC(n2cc(S(=O)(=O)c3c(Cl)nc4sccn34)c3cccnc32)C1 (configuration not stated) | 0.8 nM | 26 nM |  |  |  |
| CN1CCC(n2cc(S(=O)(=O)c3cccc(Cl)c3)c3cccnc32)C1 (configuration not stated) | 1.5 nM | 142 nM |  |  | 85% |
| O=S(=O)(c1cn(C2CCNC2)c2ncccc12)c1c(Cl)nc2sccn12 (configuration not stated) |  |  |  | 80 nM |  |
| O=S(=O)(c1cn(C2CCCNC2)c2ncccc12)c1c(Cl)nc2sccn12 (configuration not stated) | 0.7 nM |  |  | 66 nM |  |
| CN1CCCC(n2cc(S(=O)(=O)c3c(Cl)nc4sccn34)c3cccnc32)C1 (configuration not stated) | 2 nM |  |  | 25 nM |  |
| CCN1CCCC(n2cc(S(=O)(=O)c3ccccc3)c3cccnc32)C1 (configuration not stated) | 3.6 nM | 26 nM | 58% |  |  |
| CCN1CCC(n2cc(S(=O)(=O)c3cccc(Cl)c3)c3cccnc32)C1 (configuration not stated) | 3.3 nM | 120 nM |  |  | 93% |
| CCN1CCCC(n2cc(S(=O)(=O)c3ccc(Cl)s3)c3cccnc32)C1 (configuration not stated) | 3.2 nM |  |  | 50 nM |  |
| CCN1CCCC(n2cc(S(=O)(=O)c3cc(Cl)cc(Cl)c3)c3cccnc32)C1 (configuration not stated) | 13.5 nM |  |  | 67 nM |  |
| CN1CCC(n2cc(S(=O)(=O)c3ccccc3Cl)c3cccnc32)C1 (configuration not stated) | 2.2 nM | 91 nM |  |  | 91% |
| CCN1CCC(n2cc(S(=O)(=O)c3c(Cl)nc4sccn34)c3cccnc32)C1 (configuration not stated) | 1.4 nM | 10 nM |  |  |  |
| CCN1CCCC(n2cc(S(=O)(=O)c3c(Cl)nc4sccn34)c3cccnc32)C1 (configuration not stated) | 0.7 nM |  |  | 34 nM |  |
| CC(C)N1CCCC(n2cc(S(=O)(=O)c3cccc(F)c3)c3cccnc32)C1 (configuration not stated) | 3.4 nM |  |  | 172 nM |  |
| CN1CCCC(n2cc(S(=O)(=O)c3cccc(F)c3)c3cccnc32)C1 (configuration not stated) | 4.7 nM |  |  | 306 nM |  |
| CCN1CCC(n2cc(S(=O)(=O)c3cccc(F)c3)c3cccnc32)C1 (configuration not stated) | 8.3 nM | 132 nM |  |  | 89% |
| CCN1CCC(n2cc(S(=O)(=O)c3ccccc3)c3cccnc32)C1 (configuration not stated) | 11 nM | 56 nM |  |  | 75% |

More lines, now with the values ahead:

| Ki [1] | IC50 [2] | Imax [2] | EC50 [3] | %max [2] | Structure (SMILES) |
| --- | --- | --- | --- | --- | --- |
| 2 nM | 50 nM | 100% |  |  | O=S(=O)(c1ccccc1F)c1cn(C2CCCNC2)c2ncccc12 (configuration not stated) |
| 2.4 nM |  |  | 67 nM |  | O=S(=O)(c1cccc(F)c1)c1cn(C2CCCNC2)c2ncccc12 (configuration not stated) |
| 4.3 nM | 135 nM |  |  | 96% | O=S(=O)(c1ccc(Br)cc1)c1cn(C2CCNC2)c2ncccc12 (configuration not stated) |
| 4.9 nM |  |  | 47 nM |  | O=S(=O)(c1ccccc1)c1cn(C2CCCNC2)c2ncccc12 (configuration not stated) |
| 1.5 nM |  |  | 1680 nM |  | O=S(=O)(c1cccc(Cl)c1)c1cn(C2CCNC2)c2ncccc12 (configuration not stated) |
| 1.3 nM |  |  | 520 nM |  | O=S(=O)(c1cccc(C(F)(F)F)c1)c1cn(C2CCNC2)c2ncccc12 (configuration not stated) |
| 1.3 nM |  |  | 35 nM |  | O=S(=O)(c1cccc(Br)c1)c1cn(C2CCNC2)c2ncccc12 (configuration not stated) |
| 5 nM | 213 nM |  |  | 85% | CN1CCC(n2cc(S(=O)(=O)c3ccc(F)cc3)c3cccnc32)C1 (configuration not stated) |
| 4.6 nM |  |  | 273 nM |  | O=S(=O)(c1cccc(C(F)(F)F)c1)c1cn(C2CCCNC2)c2ncccc12 (configuration not stated) |
| 6.1 nM |  |  | 297 nM |  | O=S(=O)(c1cc(Cl)cc(Cl)c1)c1cn(C2CCCNC2)c2ncccc12 (configuration not stated) |
| 7.6 nM | 682 nM | 76% |  |  | O=S(=O)(c1ccc(Cl)cc1)c1cn(C2CCCNC2)c2ncccc12 (configuration not stated) |
| 4.2 nM | 95 nM |  |  | 98% | CN1CCC(n2cc(S(=O)(=O)c3ccc(Cl)cc3)c3cccnc32)C1 (configuration not stated) |
| 3.7 nM |  |  | 50 nM |  | O=S(=O)(c1ccccc1Cl)c1cn(C2CCCNC2)c2ncccc12 (configuration not stated) |
| 3.8 nM |  |  | 72 nM |  | O=S(=O)(c1cccc(Br)c1)c1cn(C2CCCNC2)c2ncccc12 (configuration not stated) |
| 5.7 nM | 643 nM |  |  | 100% | O=S(=O)(c1cn(C2CCNC2)c2ncccc12)c1cccc2cccnc12 (configuration not stated) |
| 12 nM |  |  | 414 nM |  | O=S(=O)(c1ccc(C(F)(F)F)cc1)c1cn(C2CCCNC2)c2ncccc12 (configuration not stated) |
| 33.5 nM | 70 nM | 71% |  |  | CCN1CCCC(n2cc(S(=O)(=O)c3ccc(Cl)cc3)c3cccnc32)C1 (configuration not stated) |
| 11.1 nM | 338 nM | 74% |  |  | CC(C)N1CCCC(n2cc(S(=O)(=O)c3ccc(Cl)cc3)c3cccnc32)C1 (configuration not stated) |
| 2.7 nM |  |  | 278 nM |  | O=S(=O)(c1cccc(F)c1)c1cn(C2CCNC2)c2ncccc12 (configuration not stated) |
| 2 nM | 50 nM |  |  | 100% | O=S(=O)(c1ccccc1F)c1cn(C2CCNC2)c2ncccc12 (configuration not stated) |
| 11.5 nM | 28 nM | 63% |  |  | CN1CCCC(n2cc(S(=O)(=O)c3ccc(Cl)cc3)c3cccnc32)C1 (configuration not stated) |
| 0.9 nM | 23 nM |  |  | 98% | CN1CCC(n2cc(S(=O)(=O)c3cccc(Br)c3)c3cccnc32)C1 (configuration not stated) |
| 1.2 nM |  |  | 98 nM |  | O=S(=O)(c1ccc(Cl)s1)c1cn(C2CCCNC2)c2ncccc12 (configuration not stated) |
| 1.3 nM |  |  | 30 nM |  | O=S(=O)(c1cccc(Cl)c1)c1cn(C2CCCNC2)c2ncccc12 (configuration not stated) |
| 5.5 nM | 340 nM |  |  | 94% | O=S(=O)(c1ccc(Cl)cc1)c1cn(C2CCNC2)c2ncccc12 (configuration not stated) |
| 8.5 nM |  |  | 1650 nM |  | O=S(=O)(c1ccc(F)cc1)c1cn(C2CCNC2)c2ncccc12 (configuration not stated) |
